Measured values published in ChEMBL document CHEMBL1122205, “Catechol O-methyltransferase. 12. Affinity labeling the active site with the oxidation products of 5,6-dihydroxyindole” (J Med Chem, 1982).

Assays:
[1] = biological target: T1, Catechol O-methyltransferase (Rattus norvegicus) (UniProt P22734); assay: Evaluated for its ability to inactivate Catechol O-methyltransferase under anaerobic conditions, after 60 min at 37 degree. C; design: concentration or dose not given beside the values
T1 sequence (whole entry): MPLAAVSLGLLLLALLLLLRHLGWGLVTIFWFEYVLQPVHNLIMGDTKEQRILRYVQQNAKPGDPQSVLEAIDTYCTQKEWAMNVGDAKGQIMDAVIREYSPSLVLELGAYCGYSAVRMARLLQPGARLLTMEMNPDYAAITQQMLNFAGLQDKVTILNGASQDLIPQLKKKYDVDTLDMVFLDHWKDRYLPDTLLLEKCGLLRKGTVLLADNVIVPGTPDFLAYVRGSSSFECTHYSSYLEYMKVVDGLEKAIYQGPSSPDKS
Method in brief: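 Anaerobic variant: preincubation (inhibitor 0.5 mM, MgCl2 1.20 mM, phosphate pH 7.60, purified rat liver COMT, 60 min, 37 °C) in sealed ampules under nitrogen, inhibitor stocks in deoxygenated water, samples withdrawn by syringe and assayed in ampules under nitrogen.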

[2] = biological target: T1, Catechol O-methyltransferase (Rattus norvegicus); assay: (§1) Kinetic constants for the inactivation of Catechol O-methyltransferase by the compound
[3] = biological target: T2, Catechol O-methyltransferase (Rattus norvegicus, UniProt P22734); assay: as §1
T2 sequence (P22734 whole entry): T1 sequence (whole entry)

[4] = biological target: T1, Catechol O-methyltransferase (Rattus norvegicus); assay: Compound was evaluated for its ability to inactivate Catechol O-methyltransferase after dialysis
Method in brief: (§2)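 Purified rat liver COMT preincubated 60 min at 37 °C with inhibitor (0.5 mM), MgCl2 1.20 mM, phosphate buffer pH 7.60. Residual activity relative to unpreincubated controls (dialyzed 24 h for post-dialysis line); duplicate means.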

[5] = biological target: T1, Catechol O-methyltransferase (Rattus norvegicus); assay: Compound was evaluated for its ability to inactivate Catechol O-methyltransferase before dialysis; method in brief: as §2
[6] = biological target: T1, Catechol O-methyltransferase (Rattus norvegicus); assay: Evaluated for its ability to inactivate Catechol O-methyltransferase under aerobic conditions, after 60 min at 37 degree. C; design: concentration or dose not given beside the values
Method in brief: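 Aerobic preincubation of purified rat liver COMT with inhibitor (0.5 mM), MgCl2 1.20 mM, phosphate buffer pH 7.60 for 60 min at 37 °C. Residual activity versus controls assayed directly after inhibitor addition; duplicate means.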

[7] = biological target: T1, Catechol O-methyltransferase (Rattus norvegicus); assay: Kinetic constants for the inactivation of cCatechol O-methyltransferase by the compound

Compound	residual activity [1] [%]	K2 [2] [min⁻¹]	Ki [3] [mM]	residual activity [4] [c.p.m.]	residual activity [5] [c.p.m.]	residual activity [6] [%]	K2 [7] [min⁻¹]
Cc1c(O)c(O)cc2cc[nH]c12	84	0.16	1.14	262	277	0	–
Cc1c(O)c(O)c(C)c2[nH]ccc12	96	1.12	7.26	212	322	4.5	–
Oc1cc2cc[nH]c2cc1O	96	0.55	3.46	228	282	0	–
Cc1c(O)c(O)cc2[nH]ccc12	81	–	15.2	351	396	0	0.47
NCCc1c[nH]c2cc(O)c(O)cc12	89	0.086	0.328	232	242	0	–
